Key:
Prothrombin [1] = target: T1, Prothrombin (Homo sapiens, UniProt P00734); assay: Inhibitory activity against human thrombin was determined
Prothrombin [2] = target: T1, Prothrombin
[3] = Activated partial thromboplastin time (APTT) 2x control using human plasma; assay type: functional
Method in brief: (§1)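 Human plasma clotting; test compound added with a preincubation step before APTT measurement. The value is the compound concentration required to double the activated partial thromboplastin time. Lines with no significant effect were tested up to 100 µM.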

[4] = Selectivity was determined
[5] = target: Serine protease 1 (Homo sapiens) (UniProt P07477); assay: Inhibitory activity against protease trypsin was determined
Homo sapiens = organism: Homo sapiens; assay: Activated partial thromboplastin time (APTT) 2x control using human plasma; NE=no significant effect at 100 uM; assay type: functional, cell-free; method in brief: as §1

Chain of Serine protease 1 (Homo sapiens) (P07477 whole entry): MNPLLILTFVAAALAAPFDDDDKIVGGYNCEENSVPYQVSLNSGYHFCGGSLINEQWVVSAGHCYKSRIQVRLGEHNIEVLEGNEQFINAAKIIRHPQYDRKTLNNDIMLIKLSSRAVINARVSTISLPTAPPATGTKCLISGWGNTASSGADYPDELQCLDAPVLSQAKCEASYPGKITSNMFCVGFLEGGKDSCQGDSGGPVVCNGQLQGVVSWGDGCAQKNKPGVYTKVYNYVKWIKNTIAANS

SMILES	IC50 (Prothrombin [1]) [nM]	K obs / 1 (Prothrombin [2]) [M⁻¹ s⁻¹]	Selectivity [4]	K obs / 1 [5] [M⁻¹ s⁻¹]	APTT [3] [µM]	APTT (Homo sapiens)
N=C(N)CCC[C@H]1C(=O)O[C@H]2Cc3ccccc3[C@@H]21	600					
NC(N)=NCCC[C@H](NC(=O)[C@H]1CCCN1C(=O)[C@H](N)Cc1ccccc1)C(=O)CCl		1.6e+07				
N=C(N)CCCCC1C(=O)O[C@H]2Cc3ccccc3[C@H]12 (some centres undefined)	77	4200			100	
COc1cccc(-c2ccc3c(c2)C[C@@H]2OC(=O)C(C)(CCCCC(=N)N)[C@@H]32)c1 (some centres undefined)	1800					No effect
N=C(N)CCCCC1C(=O)O[C@H]2Cc3cc(-c4cccc(-c5ccccc5)c4)ccc3[C@H]12 (some centres undefined)		160000				No effect
NC(N)=NCCC[C@H](NC(=O)[C@@H]1CCCN1C(=O)[C@H](N)Cc1ccccc1)C(=O)CCl					1.8	
C/N=C(/N)CCCC[C@H]1C(=O)O[C@H]2Cc3ccc(-c4ccc(O)cc4)cc3[C@@H]21						No effect
CNC(=N)CCCC[C@H]1C(=O)O[C@H]2Cc3ccc(-c4ccc(O)cc4)cc3[C@@H]21	1600					

Now from value to compound, other results behind:

IC50 (Prothrombin [1]) [nM]	K obs / 1 (Prothrombin [2]) [M⁻¹ s⁻¹]	Selectivity [4]	K obs / 1 [5] [M⁻¹ s⁻¹]	SMILES	APTT [3] [µM]	APTT (Homo sapiens)
9	270000			N=C(N)CCCCC1C(=O)O[C@H]2Cc3ccc(-c4ccc(O)cc4)cc3[C@H]12 (some centres undefined)	42	
	33000			N=C(N)CCCCC1C(=O)O[C@H]2Cc3cc(-c4ccc(O)cc4)ccc3[C@H]12 (some centres undefined)	27	
	1.1e+07	55	200000	CCN(CC)C(=O)c1cccc(-c2ccc3c(c2)[C@@H]2C(CCCCC(=N)N)C(=O)O[C@H]2C3)c1 (some centres undefined)	40	
	3.8e+06	35	110000	N=C(N)CCCCC1C(=O)O[C@H]2Cc3ccc(-c4cccc(-c5ccccc5)c4)cc3[C@H]12 (some centres undefined)	85	
	48000	2.4	20000	N=C(N)CCCCC1C(=O)O[C@H]2Cc3cc(-c4ccccc4)ccc3[C@H]12 (some centres undefined)	50	
	490000			N=C(N)CCCCC1C(=O)O[C@H]2Cc3ccc(-c4ccccc4)cc3[C@H]12 (some centres undefined)	60	
	420000	1.9	220000	CCN(CC)C(=O)c1cccc(-c2ccc3c(c2)C[C@@H]2OC(=O)C(CCCCC(=N)N)[C@@H]32)c1 (some centres undefined)	4	
	96000	2.7	36000	COc1cccc(-c2ccc3c(c2)C[C@@H]2OC(=O)C(CCCCC(=N)N)[C@@H]32)c1 (some centres undefined)	25	
